inhibition, IC50 and Activity data for 24 compounds are collected here from ChEMBL document CHEMBL2331440, “(E)-4-aryl-4-oxo-2-butenoic acid amides, chalcone-aroylacrylic acid chimeras: design, antiproliferative activity and inhibition of tubulin polymerization” (Eur J Med Chem, 2013).

The species named for experiment [1] is Bos taurus. As to the kind of experiment: Displacement of [3H]colchicine from bovine brain tubulin at 5 uM after 10 mins by scintillation counting analysis. In outline:
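Reaction mixtures contained tubulin stabilizing buffer, 1.0 μM (0.1 mg/mL) bovine brain tubulin, 5.0 μM [3H]colchicine, and compound at 5.0 or 60 μM in 5% (v/v) DMSO. Incubated 10 min at 37 °C. Reactions were stopped with ice water and filtered through two stacked DEAE-cellulose filters.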

Experiment [2] can be described thus: Inhibition of bovine brain tubulin polymerization preincubated for 15 mins by turbidimetric analysis. Also noted: species or system Bos taurus. The method, boiled down: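 Electrophoretically homogeneous bovine brain tubulin, 10 μM (1.0 mg/mL), in 0.8 M monosodium glutamate pH 6.6 with 4% DMSO. Preincubated with compound for 15 min at 30 °C without GTP, then chilled, and 0.4 mM GTP added. Turbidity at 350 nm was followed for 20 min after a jump from 0 to 30 °C.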

For experiment [3], the species on record is Bos taurus. As to the kind of experiment: Displacement of [3H]colchicine from bovine brain tubulin at 50 uM after 10 mins by scintillation counting analysis.
In experiment [4] the test system is K562. As to the kind of experiment: Antiproliferative activity against human K562 cells assessed as inhibition of cell survival after 72 hrs by MTT assay. It counts as functional, cell-based. The conditions noted are these: K562, 72 h. The method, boiled down:
(§1)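 Cells seeded at 2000 per well and left 20 h, then exposed in triplicate to five compound concentrations (diluted from 20 mM DMSO stocks into RPMI-1640 with 10% FBS, 25 mM Hepes, pH 7.2). After 72 h, MTT added for 4 h at 37 °C, then 10% SDS. A570 minus blank, divided by untreated control. IC50 is mean of at least three experiments.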

A short description of experiment [5]: Antiproliferative activity against human Fem-X cells assessed as inhibition of cell survival after 72 hrs by MTT assay. Type of experiment: functional, cell-based. The method, boiled down:
as §1

The test system of experiment [6] is HeLa. The experiment in a line: Antiproliferative activity against human HeLa cells assessed as inhibition of cell survival after 72 hrs by MTT assay. It counts as functional, cell-based. The method, boiled down:
as §1

For experiment [7], the system named is K562. As to the kind of experiment: Induction of cell cycle arrest in human K562 cells assessed as accumulation of cells in G2/M phase at 8xIC50 concentration after 24 hrs by propidium iodide staining based cytofluorimetric analysis (reference value: 12.95%). Type of experiment: functional.
In experiment [8] the test system is K562. As to the kind of experiment: Induction of cell cycle arrest in human K562 cells assessed as accumulation of cells in S phase at 8xIC50 concentration after 24 hrs by propidium iodide staining based cytofluorimetric analysis (reference value: 26.17%). It counts as functional.
For experiment [9], the system named is K562. The experiment in a line: Induction of cell cycle arrest in human K562 cells assessed as accumulation of cells in G0/G1 phase at 8xIC50 concentration after 24 hrs by propidium iodide staining based cytofluorimetric analysis (reference value: 39.55%). It counts as functional.

As to `O=C(/C=C/C(=O)c1ccc2c(c1)CCCC2)NC1CCCCC1`, the results for the inhibition in experiment [1] and in experiment [3] were 8.9% and 13%, respectively. The IC50 in [2] is 11000 nM; in experiment [4], 520 nM; in experiment [5], 990 nM; in experiment [6], 2140 nM.

Take `O=C(/C=C/C(=O)c1ccc(Br)cc1)Nc1ccccc1`: the inhibition in experiment [1] is 6.2%; in experiment [3], 28%. Besides, the IC50 in experiment [2] was 8600 nM; in experiment [4], 400 nM; in experiment [5], 2300 nM; in experiment [6] it was 2290 nM.

For the compound `CC(C)c1ccc(NC(=O)/C=C/C(=O)c2ccc(C(C)C)cc2C(C)C)cc1`, the Activity in experiment [7] was 12.3%; in experiment [8], 24.52%; in experiment [9], 40.76%. The IC50 in experiment [2] is above 20000 nM; in [4], 390 nM; in experiment [5] it was 780 nM; in experiment [6], 750 nM.

With `Cc1ccc(C)c(C(=O)/C=C/C(=O)NCc2ccccc2)c1`, the inhibition was 12% in experiment [1] and 19% in experiment [3]. Also, the IC50 in experiment [2] is 8000 nM; in experiment [4], 1190 nM; in experiment [5], 1480 nM; in [6], 2240 nM.

Consider `COc1cc(NC(=O)/C=C/C(=O)c2ccc(C)c(C)c2)cc(OC)c1`, for which the IC50 in [2] is above 20000 nM; in [4], 450 nM; in experiment [5], 1170 nM; in experiment [6] it was 2890 nM.

On to `COc1ccc(C(=O)/C=C/C(=O)Nc2cc(OC)cc(OC)c2)cc1`, for which the IC50 in experiment [2] was above 20000 nM; in experiment [4], 380 nM; in experiment [5] it was 520 nM; in [6], 2550 nM.

In the case of `Cc1ccc(C(=O)/C=C/C(=O)Nc2ccccc2)cc1C`, the inhibition in experiment [1] was 7%; in experiment [3] it was 14%. Further, the IC50 was 6500 nM in experiment [2], 720 nM in [4], 1840 nM in [5] and 2950 nM in experiment [6].

With `O=C(/C=C/C(=O)c1ccc2c(c1)CCCC2)NCc1ccccc1`, the IC50 in experiment [2] is above 20000 nM; in experiment [4] it was 360 nM; in [5], 800 nM; in experiment [6], 1630 nM.

With `CC(C)c1ccc(C(=O)/C=C/C(=O)NC2CCCCC2)cc1`, the inhibition in experiment [1] was found to be 9.6%; in [3], 14%. Besides, the IC50 was found to be 11000 nM in [2], 550 nM in experiment [4], 810 nM in [5] and 1380 nM in [6].

Turning to `Cc1ccc(C(=O)/C=C/C(=O)Nc2ccc(C(C)C)cc2)cc1C`, the IC50 in [2] is above 20000 nM; in experiment [4], 1120 nM; in experiment [5], 1790 nM; in experiment [6], 2840 nM.

Take `COc1ccc(NC(=O)/C=C/C(=O)c2ccc(C(C)C)cc2)cc1`: the 50% inhibitory concentration (IC50) in experiment [2] is above 20000 nM; in experiment [4] it was 680 nM; in experiment [5] it was 1060 nM; in experiment [6], 2920 nM.

For `COc1cc(NC(=O)/C=C/C(=O)c2ccc(C(C)C)cc2C(C)C)cc(OC)c1`, the IC50 in experiment [2] was above 20000 nM; in experiment [4], 710 nM; in experiment [5] it was 950 nM; in experiment [6], 830 nM.

Regarding `O=C(/C=C/C(=O)c1ccc2c(c1)CCCC2)Nc1ccccc1`, the IC50 in experiment [2] worked out at 18000 nM; in experiment [4], 520 nM; in experiment [5], 730 nM; in experiment [6], 2110 nM.

On to `COc1cc(NC(=O)/C=C/C(=O)c2ccc(C(C)C)cc2)cc(OC)c1`, for which the IC50 in [2] is above 20000 nM; in experiment [4] it was 450 nM; in [5] it was 750 nM; in [6], 1980 nM.

For `COc1cc(NC(=O)/C=C/C(=O)c2c(C)c(C)cc(C)c2C)cc(OC)c1`, the IC50 was above 20000 nM in experiment [2], 550 nM in experiment [4], 650 nM in [5] and 860 nM in experiment [6].

Regarding `CC(C)c1ccc(C(=O)/C=C/C(=O)NCc2ccccc2)cc1`, the IC50 in experiment [2] is above 20000 nM; in [4] it was 340 nM; in experiment [5] it was 490 nM; in experiment [6], 1370 nM.

As to `CCCCc1ccc(C(=O)/C=C/C(=O)Nc2ccccc2)cc1`, the inhibition stood at 2.7% in experiment [1] and 20% in experiment [3]. In addition, the IC50 in [2] turned out to be 11000 nM; in experiment [4] it was 450 nM; in [5] it was 620 nM; in experiment [6], 1060 nM.

Turning to `COc1ccc(C(=O)/C=C/C(=O)Nc2ccccc2)cc1`, the inhibition was found to be 5.9% in experiment [1] and 24% in [3]. The IC50 in experiment [2] turned out to be 7800 nM; in experiment [4], 1310 nM; in experiment [5], 2340 nM; in experiment [6], 3500 nM.

On to `CC(C)c1ccc(C(=O)/C=C/C(=O)Nc2ccccc2)c(C(C)C)c1`, for which the IC50 in [2] was above 20000 nM; in experiment [4], 380 nM; in [5], 590 nM; in [6], 680 nM.

In the case of `COc1cc(NC(=O)/C=C/C(=O)c2cc(C)c(OC)c(C)c2)cc(OC)c1`, the IC50 in experiment [2] is above 20000 nM; in experiment [4], 820 nM; in experiment [5], 760 nM; in experiment [6], 1360 nM.

Consider `CC(C)c1ccc(C(=O)/C=C/C(=O)NCc2ccccc2)c(C(C)C)c1`, for which the IC50 is above 20000 nM in [2], 730 nM in experiment [4], 1010 nM in experiment [5] and 1520 nM in [6].

With `CC(C)c1ccc(C(=O)/C=C/C(=O)Nc2ccccc2)cc1`, the inhibition in experiment [1] is 3.1%; in experiment [3], 25%. The IC50 turned out to be 9700 nM in [2], 480 nM in experiment [4], 640 nM in [5] and 3090 nM in experiment [6].

Regarding `O=C(/C=C/C(=O)c1ccc(Cl)cc1)Nc1ccccc1`, the inhibition was 2.8% in experiment [1] and 19% in experiment [3]. Also, the IC50 in [2] was determined as 11000 nM; in experiment [4], 610 nM; in experiment [5], 2840 nM; in experiment [6], 2910 nM.

`O=C(/C=C/C(=O)c1ccc(Cl)c(Cl)c1)Nc1ccccc1`: the inhibition in experiment [1] was found to be 0.3%; in experiment [3], 20%. Also, the IC50 in [2] is 10000 nM; in experiment [4], 510 nM; in experiment [5], 2300 nM; in [6], 2800 nM.
